High-throughput results (PubChem)
Runt-SMMHC FRET: Runt domain-CBFb-SMMHC interaction inhibition | AID 1434 | inhibition, % at 20 µM | Cerulean-Runt/Venus-CBFb-SMMHC FRET ratio 530/480, 1 h | Q01196+Q13951 | actives 0.74% (n = 220,000);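 active means mean inhibition across duplicate retests at 20 µM reaching about 50%, limit read from the data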;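 further: inhibitors lower the FRET ratio by blocking Runt binding to CBFb-SMMHC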
Rce1 inhib: yeast Ras-converting enzyme inhibition. yeast membranes, quenched prenylated peptide cleavage fluorescence. actives 0.27% (n = 290,000). Q03530. calls only. AID 2563;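 active means fall in fluorescence gain of 50% or more versus controls, with final raw signal at or below 3038400; inconclusive means same 50% fall but final raw signal above 3038400; inactive means fall in fluorescence gain under 50%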
Target sequence (Q03530 whole entry, looked up): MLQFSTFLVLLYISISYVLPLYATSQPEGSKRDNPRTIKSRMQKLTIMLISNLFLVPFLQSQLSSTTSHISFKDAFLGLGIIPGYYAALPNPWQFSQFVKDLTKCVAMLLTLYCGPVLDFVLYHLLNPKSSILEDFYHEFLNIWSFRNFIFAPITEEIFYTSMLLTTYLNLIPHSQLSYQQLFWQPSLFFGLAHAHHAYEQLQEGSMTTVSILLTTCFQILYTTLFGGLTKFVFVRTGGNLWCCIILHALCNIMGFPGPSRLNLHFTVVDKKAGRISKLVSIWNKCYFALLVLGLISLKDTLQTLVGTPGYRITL
RanGTP-Impb inh: inhibitors of RanGTP-importin-beta interaction, primary screen, biochemical, FRET, CFP-Ran, YFP-importin-beta, homogeneous; cell-free CFP-Ran/YFP-importin-beta FRET ratio; inhibition, % (concentration not given with the values); actives 1.1% (n = 300,000);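 active means more than half of the replicate wells show a fall in the fluorescence ratio signal beyond about 16%, limit read from the data, passing the limit was not always enough; inconclusive means exactly half of the replicate wells pass the set limit; inactive means fewer than half of replicates pass the limit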
Runt-CBFb FRET: Runt domain-CBFb interaction inhibition | Q01196+Q13951 | Cerulean-Runt/Venus-CBFb FRET ratio 530/480, 1 h | inhibition, % at 20 µM | actives 0.46% (n = 220,000) | AID 1496;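 active means inhibition over about 50% at 20 µM in the single-dose screen, limit read from the data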
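Assay system: Cerulean-tagged RUNX1 Runt domain (FRET donor) fusion protein / Amount: 100 nM each of Venus-CBFb and Cerulean-Runt domain / Medium: Tris buffer pH 7.5 with salts and BSA / Also added: Venus-CBFb 100 nM / Schedule: 1 h complex formation plus 1 h compound treatment, room temperature / Signal: FRET fluorescence / Read-out: loss of energy transfer signal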
Platelet DG rel: platelet dense granule release activity; human platelet-rich plasma, SFLLRN dense granule ATP release, luminescence; inhibition, %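 (compounds screened at 7.5 µM in platelet-rich plasma)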; actives 0.22% (n = 300,000);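 active means mean replicate score, as percent of positive control, at or above 50; inconclusive means mean below 50 but at least one replicate at or above 50; inactive means mean and every replicate below 50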
Large screens that a line does not name were inactive. An excerpt weighted towards active compounds, which were near 1.8% of everything screened.

CCN(CC)CCNC(=O)c1cc2c(-c3cccc(OC)c3)nn(C)c2s1	none (no result: Runt-SMMHC FRET, Runt-CBFb FRET)
O=S(=O)(NC1CCCCC1N1CCC(O)CC1)c1ccccc1 (stereo not given)	RanGTP-Impb inh 56 (no result: Runt-SMMHC FRET, Runt-CBFb FRET)
CC(=O)Oc1ccc(C(=O)Nc2ccc(S(=O)(=O)NCC3CCCO3)cc2)cc1 (stereo not given)	Rce1 inhib active (no result: Runt-SMMHC FRET, Runt-CBFb FRET)
CCOC(=O)c1nc(NCc2ccccc2)sc1C	none (no result: Runt-SMMHC FRET, Runt-CBFb FRET)
N/C(Cc1ccc([N+](=O)[O-])cc1)=N\OC(=O)c1ccc2ccccc2c1	Rce1 inhib active
CCCn1nnnc1NC(=O)c1ccc(C)cc1Cl	none
Cc1ccc(S(=O)(=O)/C(C#N)=C/c2c[nH]c3ccccc23)cc1	RanGTP-Impb inh inconclusive
CSc1nc(N)c2c(n1)OC(N)=C(C#N)C2c1cccnc1 (stereo not given)	RanGTP-Impb inh 105.1
Nc1nonc1C(=O)NCCNC(=O)c1cccc(Cl)c1	none (no result: Runt-SMMHC FRET, Runt-CBFb FRET)
COc1ccccc1C(=O)Nc1ccncc1	none (no result: Runt-SMMHC FRET, Runt-CBFb FRET)
Cc1ccc(NS(=O)(=O)c2c(C)[nH]c(C)c2C(=O)N2CCCCC2)cc1Cl	none (no result: Runt-SMMHC FRET, Runt-CBFb FRET)
COc1ccc(C(=O)/C=C/NCc2ccc(C)cc2)cc1	RanGTP-Impb inh 25 (no result: Runt-SMMHC FRET, Runt-CBFb FRET)
O=C(CN(CCc1ccccc1)S(=O)(=O)c1ccc(Cl)cc1)N/N=C/c1ccccc1C(=O)O	RanGTP-Impb inh 20
Cc1ccc(N2C(=O)c3cccc4cccc(c34)C2=O)cc1	none
N#Cc1c(NC(=O)/C=C/C(=O)O)sc2c1CCN(Cc1ccccc1)C2	RanGTP-Impb inh 140.9 (no result: Runt-SMMHC FRET, Runt-CBFb FRET)
Cc1nn(CC(=O)OC(C)C(=O)Nc2ccccc2[N+](=O)[O-])c(C)c1[N+](=O)[O-] (stereo not given)	none
CC(OC(=O)Cn1[nH]c(=O)c2ccccc2c1=O)C(=O)Nc1cccc(Cl)c1 (stereo not given)	none (no result: Runt-SMMHC FRET, Runt-CBFb FRET)
O=C(C[n+]1ccccc1)NNc1ccccc1	none (no result: Runt-SMMHC FRET, Runt-CBFb FRET)
CCCCNC(=O)c1cc2cc(OC)ccc2[nH]1	none
CCOC(=O)c1ccc(Nc2ccc([N+](=O)[O-])cn2)cc1	RanGTP-Impb inh 18.9
CCOC(=O)c1c2n(c3ccc(O)cc13)CCCCC2	RanGTP-Impb inh 22.0
CCn1c(=N)c(C(=O)NC)cc2c(=O)n3cccc(C)c3nc21	Runt-SMMHC FRET 58, Rce1 inhib inconclusive (no result: RanGTP-Impb inh, Platelet DG rel)
Oc1c(C=NCc2ccncc2)sc2ccccc12	Runt-SMMHC FRET 66
O=[N+]([O-])c1ccc(/C=N/Nc2ccccn2)cc1	none (no result: Runt-SMMHC FRET, Runt-CBFb FRET)
Cc1ccc(Oc2nc3c(C)cccn3c(=O)c2/C=C(\C#N)C(N)=O)cc1	Runt-SMMHC FRET 63.6
COCCn1c(C)cc(C2=NNC(=NC3CC3)SC2)c1C	Platelet DG rel 82
NC1=C(c2ccc([N+](=O)[O-])cc2)C(=O)CO1	none
CCCCn1c(=O)nc2n(-c3ccccc3C)c3ccccc3cc-2c1=O	Runt-SMMHC FRET 82.3, RanGTP-Impb inh 130.0
CCC(CO)(CO)N(CC(=O)Nc1ccc(OC)cc1)CC(=O)Nc1ccc(OC)cc1	RanGTP-Impb inh 28 (no result: Runt-SMMHC FRET, Runt-CBFb FRET)
CCOC(=O)C1CCN(Cc2ccccn2)CC1	none (no result: Runt-SMMHC FRET, Runt-CBFb FRET)
CC(=O)c1ccc2c(c1)c(C#N)c1ccccc1[n+]2[O-]	RanGTP-Impb inh 68 (no result: Runt-SMMHC FRET, Runt-CBFb FRET)
O=c1c(C(c2ccccc2)c2c(O)nc3n(c2=O)CCS3)c(O)nc2n1CCS2	none
CCN1C(=O)N/C(=C/c2ccc(Sc3ccc(C)cc3)o2)C1=O	RanGTP-Impb inh 23
COc1ccc(C2CC(c3ccccc3)=NN2C(=O)CN2N=NC3C(=O)N(c4cccc(F)c4)C(=O)C32)cc1 (stereo not given)	none
[O-][n+]1ccc(C(O)c2ccccc2)cc1 (stereo not given)	none (no result: Runt-SMMHC FRET, Runt-CBFb FRET)
Cn1c2ccccc2c(=O)c2cc(C#CC3(O)CCCCC3)ccc21	RanGTP-Impb inh 168.9 (no result: Runt-SMMHC FRET, Runt-CBFb FRET)
CCc1c(C)nc2c(Br)cccc2c1SCCC#N	RanGTP-Impb inh 29
COc1ccccc1CNC(=O)c1ccncc1	RanGTP-Impb inh 23 (no result: Runt-SMMHC FRET, Runt-CBFb FRET)
Cc1cccc2c1c1ccc3c(c1n2C)C(=O)C=CC3=O	Runt-CBFb FRET 52 (no result: Rce1 inhib, RanGTP-Impb inh, Platelet DG rel)
CCOC(=O)c1c(N2C(=O)C=CC2=O)sc(C)c1C	Runt-SMMHC FRET 61.7
CCOC(=O)c1c(C)n(-c2ccc(F)cc2)c2ccc(O)cc12	none (no result: Runt-SMMHC FRET, Runt-CBFb FRET)
Cc1cccn2c(=O)c3cc(C#N)c(=O)n(CC4CCCO4)c3nc12 (stereo not given)	Runt-SMMHC FRET 60 (no result: Rce1 inhib, RanGTP-Impb inh, Platelet DG rel)
CCC(=O)Nc1sc2c(c1C(N)=O)CCN(Cc1ccccc1)C2	RanGTP-Impb inh 134 (no result: Runt-SMMHC FRET, Runt-CBFb FRET)
CC1(C)CSC(=NCCc2ccccc2)N1	none (no result: Runt-SMMHC FRET, Runt-CBFb FRET)
Cc1cc(C)cc(NC(=O)/C(C#N)=C/c2cn(CC(=O)NCc3ccco3)c3ccccc23)c1	RanGTP-Impb inh 82.4
COc1cccc(C2CC(=O)C3=C(C2)Nc2ccccc2N(C(=O)CCC(=O)O)C3c2ccc(F)cc2)c1 (stereo not given)	Rce1 inhib active
O=c1cc(CN2CCN(c3ccccc3O)CC2)nc2sccn12	Platelet DG rel 72.4
NS(=O)(=O)c1ccc(N2N=C(c3ccc(Br)cc3)CC2c2ccc(F)cc2)cc1 (stereo not given)	RanGTP-Impb inh 23
COc1cccc(N2CC(O)=C(c3nc4ccccc4c(=O)[nH]3)C2=N)c1	none
O=C1CCN(Cc2ccccc2)CCN1[C@H](CSc1ccccc1)Cc1ccccc1	Rce1 inhib active (no result: Runt-SMMHC FRET, Runt-CBFb FRET)
CC(=O)N1CCc2c(sc(NC(=O)Cc3ccccc3)c2C#N)C1	none (no result: Runt-SMMHC FRET, Runt-CBFb FRET)
CCOC(=O)CC1CCCCN1C(=O)c1cc(COc2cccc3cnccc23)on1 (stereo not given)	none (no result: Runt-SMMHC FRET, Runt-CBFb FRET)
Cc1ccccc1-n1c(=O)c2ccccc2n2nnnc12	none
Cc1cccc(N2CCN(Cc3cc(=O)n4ccsc4n3)CC2)c1C	none
COc1ccc2cc(C(=O)NCc3ccccc3)c(=Nc3ccc(C(=O)O)cc3)oc2c1	none
OCC(Cc1ccccc1)NCc1ccccc1C(F)(F)F (stereo not given)	RanGTP-Impb inh inconclusive
CN1CC=C2C(C#N)=C(N)C(C#N)(C#N)C(c3cccc(Cl)c3Cl)C2C1 (stereo not given)	Runt-SMMHC FRET 62.0, RanGTP-Impb inh 37.3
CCn1c(=N)c(C(=O)OC)cc2c(=O)n3ccccc3nc21	none (no result: Rce1 inhib, RanGTP-Impb inh, Platelet DG rel)
CCOC(=O)C[C@H]1c2ccccc2S(=O)(=O)N1Cc1cc(OC)c(OC)c(OC)c1	Rce1 inhib active (no result: Runt-SMMHC FRET, Runt-CBFb FRET)
Nc1c(N)c2ccccc2oc1=O	RanGTP-Impb inh 20
Cc1ccccc1N1CC(=O)N(c2ccccc2C)CC1=O	none
CC(NC(=O)c1cc2c(=O)n3ccccc3nc2n(CC2CCCO2)c1=N)c1ccccc1 (stereo not given)	RanGTP-Impb inh active (no result: Runt-SMMHC FRET, Rce1 inhib, Runt-CBFb FRET)
N=c1c(C(=O)NCc2ccco2)cc2c(=O)n3ccccc3nc2n1Cc1ccccc1	Runt-SMMHC FRET 58, RanGTP-Impb inh 117
O=c1c2ccccc2c(C=Nc2ccc(O)cc2)c(O)n1Cc1ccccc1	RanGTP-Impb inh 33.3
